GASC1 inh: inhibitors of human demethylase GASC-1 KDM4C; Q9H3R0; GST-KDM4C 2-372, H3K9me3 peptide, LANCE TR-FRET; inhibition, % at 12.5 µM; 96,000 compounds, 0.15% hits;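 active means mean replicate inhibition above about 25%, with at least 55% of replicates also reaching it, limit read from the data, passing the limit was not always enough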
Target sequence (Q9H3R0 2-372 limits assumed): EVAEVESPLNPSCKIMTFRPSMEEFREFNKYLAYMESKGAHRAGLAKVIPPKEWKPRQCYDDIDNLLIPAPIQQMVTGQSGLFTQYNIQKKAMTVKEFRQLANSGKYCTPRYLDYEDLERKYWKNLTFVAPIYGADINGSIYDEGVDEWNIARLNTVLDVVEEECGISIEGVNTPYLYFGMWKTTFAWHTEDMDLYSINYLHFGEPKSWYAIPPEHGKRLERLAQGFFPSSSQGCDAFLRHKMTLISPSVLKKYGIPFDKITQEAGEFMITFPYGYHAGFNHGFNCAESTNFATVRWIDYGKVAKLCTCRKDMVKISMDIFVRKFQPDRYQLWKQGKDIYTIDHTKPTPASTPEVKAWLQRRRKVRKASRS
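Test system: N-terminal GST-fused human GASC-1 (KDM4C) fragment, residues 2-372; quantity: GASC-1 enzyme at 10 nM final in reaction; dosing: single dose; schedule: 30 min demethylation and 1 h detection at room temperature; signal: LANCE TR-FRET, excitation 340 nm, emissions 618 and 671 nm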
IDH1 mut inh: IDH1 R132H (human) inhibition | O75874 | inhibition, % at 10 µM | AID 624101 | 70,000 compounds, 0.18% hits | IDH1 R132H reductase, diaphorase/resazurin fluorescence, 60 min; in the data active means inhibition above about 34%
T cruzi growth-1: blocks T. cruzi growth in NIH3T3 culture | T. cruzi beta-gal in NIH3T3, GalScreen luminescence, 90 h | inhibition, % at 8.34 µM | 77,000 compounds, 5.9% hits;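 active means mean inhibition above about 93%, with at least 55% of replicates each passing it, limit read from the data, passing the limit was not always enough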
T cruzi growth-2: inhibitors of T. cruzi proliferation. shares compounds with T cruzi growth-1. T. cruzi beta-gal in NIH3T3, GalScreen luminescence, 90 h. inhibition, % at 8.35 µM. 5,600 compounds, 72% hits. AID 651739;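 active means mean replicate inhibition above about 95% and at least 55% of replicates individually reaching it, limit read from the data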
T cruzi growth-3: blocks T. cruzi growth in NIH3T3 host cells | shares compounds with T cruzi growth-1 | T. cruzi beta-gal in NIH3T3, GalScreen luminescence, 90 h | inhibition, % at 2.09 µM | 5,600 compounds, 21% hits;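 active means mean inhibition above about 95%, with at least 55% of replicates also reaching it, limit read from the data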
NIH3T3 tox: kills mouse NIH/3T3 fibroblasts | shares compounds with T cruzi growth-1 | NIH/3T3 viability, CellTiter-Glo ATP luminescence, 90 h | cytotoxicity (signal decrease), % at 8.35 µM | 5,600 compounds, 14% hits | AID 651742;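 active means mean signal decrease across replicates above about 35% based on untreated-well scatter, with enough replicates individually passing, limit read from the data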
3T3 cytotox 2: cytotoxicity in mouse NIH/3T3 fibroblasts; shares compounds with T cruzi growth-1; NIH/3T3 viability, CellTiter-Glo ATP luminescence, 90 h; inhibition, % at 24.9 µM; 5,600 compounds, 56% hits; AID 651744;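 active means mean loss of cell viability signal at or above a set limit, and enough replicates individually reaching it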
A number is an active result; ! = a repeat was not active. This excerpt belongs to a sample that is enriched for hits.

Results for O=C(COc1ccccc1CO)Nc1ccccc1 ?
IDH1 mut inh: inactive

Results for O=S(=O)(c1ccccc1)N1CCCCN2[C@@H](CO)[C@H](c3ccc(-c4ccccc4)cc3)[C@@H]2C1 ?
GASC1 inh: inactive; T cruzi growth-1: inactive

Results for C[C@H]1CN([C@@H](C)CO)C(=O)c2cc(NS(=O)(=O)c3ccc(F)cc3)ccc2O[C@@H]1CN(C)S(=O)(=O)c1ccc(Cl)cc1 ?
GASC1 inh: inactive; IDH1 mut inh: inactive; T cruzi growth-1: inactive

How did CN(C1CCCCC1)S(=O)(=O)c1cc(Br)cc2c1N(C(=O)C1CC1)CC2 do in these assays?
IDH1 mut inh: inactive

What do the screens show for `CC(=O)NC[C@H]1[C@H](c2ccc(-c3cccnc3)cc2)[C@H](CO)N1C(=O)C1CC1`?
GASC1 inh: inactive; T cruzi growth-1: 111; T cruzi growth-2: inactive; T cruzi growth-3: inactive; NIH3T3 tox: inactive; 3T3 cytotox 2: inactive

Results for COc1ccc(-c2ccc3c(c2)O[C@@H](CN(C)C(=O)c2ccccc2F)[C@H](C)CN([C@H](C)CO)S3(=O)=O)cc1 ?
GASC1 inh: inactive; IDH1 mut inh: inactive; T cruzi growth-1: 114; T cruzi growth-2: 105; T cruzi growth-3: inactive; NIH3T3 tox: 40; 3T3 cytotox 2: 70

What do the screens show for `Cc1cccc(-c2ccc([C@@H]3[C@H]4CN(S(=O)(=O)c5cccc(C)c5)CCCCN4[C@H]3CO)cc2)c1`?
GASC1 inh: inactive; T cruzi growth-1: 110.3; T cruzi growth-2: 103.7; T cruzi growth-3: 114.8; NIH3T3 tox: inactive; 3T3 cytotox 2: 56.0

Results for O=C(CSc1nc2sc3c(c2c(=O)n1C1CCCCC1)CCCC3)Nc1ccccc1 ?
IDH1 mut inh: inactive

Results for CC(C)(O)C#Cc1ccc([C@H]2[C@@H](CO)N3CCCCN(C(=O)c4cccc(F)c4)C[C@@H]23)cc1 ?
GASC1 inh: inactive; T cruzi growth-1: 103; T cruzi growth-2: 105; T cruzi growth-3: inactive; NIH3T3 tox: inactive; 3T3 cytotox 2: inactive

What do the screens show for `CC(=O)N1CCCCN2[C@@H](CO)[C@@H](c3ccc(-c4ccc(C)cc4)cc3)[C@@H]2C1`?
GASC1 inh: inactive; T cruzi growth-1: 106; T cruzi growth-2: inactive; T cruzi growth-3: inactive; NIH3T3 tox: 36; 3T3 cytotox 2: 66

What do the screens show for `CCS(=O)(=O)N(C)C1c2cc(C#N)ccc2OC(C)(C)C1O` (stereo not given)?
IDH1 mut inh: inactive

How did COc1ccc(C#Cc2ccc([C@@H]3[C@@H](CO)N4CCCCN(C(=O)Nc5cccc(F)c5)C[C@@H]34)cc2)cc1 do in these assays?
GASC1 inh: inactive; T cruzi growth-1: inactive

Results for Cc1ccc(S(=O)(=O)NC2c3cccc4cccc(c34)C2Sc2nnc(N)s2)cc1 (stereo not given) ?
IDH1 mut inh: inactive

What do the screens show for `Cc1ccc(OCC(=O)Nc2ncccc2C)cc1`?
IDH1 mut inh: inactive

What do the screens show for `CC(C)(C)OC(=O)N1CCC[C@H]1/C=N/NC(=O)CCCCCC(=O)NO`?
IDH1 mut inh: inactive

How did Cc1ccc(-c2ccc3c(c2)O[C@H](CN(C)Cc2ccncc2)[C@@H](C)CN([C@H](C)CO)S3(=O)=O)cc1 do in these assays?
GASC1 inh: inactive; IDH1 mut inh: inactive; T cruzi growth-1: 122; T cruzi growth-2: 99; T cruzi growth-3: 103; NIH3T3 tox: 75; 3T3 cytotox 2: 105

What do the screens show for `CC(=O)c1ccc(NC(=O)CNS(=O)(=O)c2ccc(C(C)(C)C)cc2)cc1`?
IDH1 mut inh: inactive

Results for COc1ccc(-c2ccc([C@@H]3[C@H](CO)N4CCCCN(C(=O)c5ccc(F)cc5)C[C@@H]34)cc2)cc1 ?
GASC1 inh: inactive; T cruzi growth-1: inactive

Results for CC(=O)N1CCCCN2[C@H](C1)[C@H](c1ccc(-c3ccc(F)cc3)cc1)[C@@H]2CO ?
GASC1 inh: inactive; T cruzi growth-1: inactive

Results for C[C@@H]1CCCCO[C@H](CN(C)Cc2ccc(C(F)(F)F)cc2)[C@@H](C)CN([C@@H](C)CO)C(=O)c2cc(NC(=O)Nc3ccc4c(c3)OCO4)ccc2O1 ?
GASC1 inh: inactive; T cruzi growth-1: inactive

How did Cc1nc(-c2cc(C#N)c(Oc3ccc(C(F)(F)F)cc3)nc2C)cs1 do in these assays?
IDH1 mut inh: inactive

How did COCCNC(=O)C[C@H]1CC[C@@H]2[C@H](COc3ccc(NC(C)=O)cc3C(=O)N2C)O1 do in these assays?
GASC1 inh: inactive; T cruzi growth-1: 101.1; T cruzi growth-2: inactive; T cruzi growth-3: inactive; NIH3T3 tox: inactive; 3T3 cytotox 2: inactive

How did O=C(O)CCCCCCC(=O)N/N=C/c1cc(F)ccc1O do in these assays?
IDH1 mut inh: inactive

Results for O=C(O)CCc1ccc(-c2cccs2)n1-c1cc(Cl)ccc1O ?
IDH1 mut inh: inactive

How did C/C=C/c1ccc2c(c1)O[C@H](CN(C)S(=O)(=O)c1ccc(F)cc1)[C@H](C)CN([C@@H](C)CO)S2(=O)=O do in these assays?
GASC1 inh: inactive; IDH1 mut inh: inactive

Results for COc1ccccc1CNC(=O)C[C@H]1CC[C@H](NC(C)=O)[C@H](CO)O1 ?
GASC1 inh: inactive; IDH1 mut inh: inactive; T cruzi growth-1: inactive

Results for CC(=O)OC1CC2(C)C(CCC3C4(C)CCC(=O)C(C)C4C(O)C(=O)C32C)/C1=C(\CCC=C(C)C)C(=O)O (stereo not given) ?
IDH1 mut inh: inactive

Results for CCOC(=O)Cc1[nH]nc2c1C(C(C)C)C(C#N)=C(N)O2 (stereo not given) ?
IDH1 mut inh: inactive

How did COC(=O)c1cccc(OC(C)C(=O)O)c1 (stereo not given) do in these assays?
IDH1 mut inh: inactive

What do the screens show for `C[C@H]1CCCCO[C@H](CN(C)S(=O)(=O)c2ccc(Cl)cc2)[C@@H](C)CN([C@@H](C)CO)C(=O)c2cc(NC(=O)c3ccncc3)ccc2O1`?
GASC1 inh: inactive; IDH1 mut inh: inactive; T cruzi growth-1: inactive

How did C[C@@H]1CN([C@@H](C)CO)S(=O)(=O)c2ccc(/C=C/c3ccccc3)cc2O[C@@H]1CN(C)C do in these assays?
GASC1 inh: inactive; IDH1 mut inh: inactive; T cruzi growth-1: inactive

Screens as filed in PubChem BioAssay.
